Data reported in PubChem BioAssay AID504525 (Broad Institute, 2011).
Unmarked numbers belong to inactive results.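 Rule for the calls: active = fitted dose curve showing toxicity with half-maximal concentration at most ten times the top tested dose; inconclusive = flat curve with 30 to 70% toxicity, or poor fit; inactive = the rest.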

experiment: mammalian cell viability loss with fluconazole – NIH-3T3, powder samples, set 7, cytotoxicity control for antifungal drug resistance project, dose response (AID 504525); settings: NIH-3T3 viability with fluconazole, Alamar Blue, 48 h; series mostly up to 26 µM; activity change, negative = toxicity: at the top concentration
Method in brief: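 Assay system: NIH 3T3 fibroblasts; Amount: 6,000 cells/well; Buffer or medium: Optimem growth medium with 2.5% fetal bovine serum; Reagent: fluconazole co-treatment at 8 µg/mL final; Doses: test compound dose series, top final amount 26 µM; Times: 48 h compound exposure at 37 °C; Technique: Alamar Blue fluorescence, Ex 544/Em 590 nm.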

SMILES	activity change, negative = toxicity
COC(=O)n1nc(-c2ccccc2)c2ccccc21	-1.06%
O=C(Cn1c2ccc(F)cc2c2nc3n(c(=O)c21)CCS3)N1CCC(F)(F)CC1	19.8%
c1ccc(-c2nn(Cc3nnco3)c3ccccc23)cc1	16.2%
CC1CCN(CCn2c3ccccc3c3nc4n(c(=O)c32)CCS4)CC1	30.3%
COC(=O)Cn1nc(-c2cccc(C)c2)c2ccccc21	48.8%
